Peptide text beside a SMILES is read from it.
Columns and labels:
HLA-A*1101 = HLA-A*1101 (Homo sapiens, UniProt P04439, A114D/D185E/E176A/F33Y/L180Q/S129P/T187R); test: Competitive peptide-binding assay, purified HLA-A*1101
HLA-A*0301 = HLA-A*0301 (Homo sapiens, UniProt P04439); test: Competitive peptide-binding assay, purified HLA-A*0301
In short: (§1)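 HLA class I purified from EBV-transformed homozygous or single-allele-transfected 721.221/C1R lysates on W6/32 beads (some HLA-A pre-depleted of B/C on B1.23.2). 0.1–1 nM radiolabeled high-affinity probe, 1 µM to 1 nM MHC, protease inhibitors, 1 µM β2m; 2 days, room temp. Complexes captured on W6/32 plates, cpm counted. Competitor at six concentrations over 100,000-fold range, ≥3 experiments; IC50 = 50% probe inhibition.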

HLA-A*3001 = HLA-A*3001 (Homo sapiens, UniProt P04439, D140H/D185E/E176W/F33S/G80R/H175R/K168Q/R138E/R41S); test: Competitive peptide-binding assay, purified HLA-A*3001
In short: as §1

HLA-A*3101 = HLA-A*3101 (Homo sapiens, UniProt P04439, A270S/D185E/E176V/E277Q/F33T/G231S/G80R/H175R/I121M/I218V/I322F/K168Q/L300P/L318F/M331R/P217A/Q94H/R138Q/T323A/T345S/T97I/V358M); test: Competitive peptide-binding assay, purified HLA-A*3101
HLA-A*3301 = HLA-A*3301 (Homo sapiens, UniProt P04439, A270S/D185E/E176V/E277Q/E87N/F33T/G231S/H175R/I121M/I218V/I322F/K168Q/K210R/L300P/L318F/M331R/P217A/Q86R/Q94H/R138Q/T323A/T345S/T97I/V358M/Y195H); test: Competitive peptide-binding assay, purified HLA-A*3301
In short: as §1

HLA-A*6601 = HLA-A*6601 (Homo sapiens, UniProt P04439, A114D/A173T/A270S/D185E/E277Q/E87N/F33Y/G231S/I121R/I218V/K168Q/L180W/L300P/L318F/P208A/P217A/Q86R/R138Q/S129P/T187R/T323A/T345S/V358M); test: Competitive peptide-binding assay, purified HLA-A*6601
In short: as §1

HLA-A*6801 = HLA-A*6801 (Homo sapiens, UniProt P04439, A269V/D185E/E176V/E277Q/E87N/F33Y/G231S/I121M/I166T/I218V/L180W/L300P/L318F/N151K/P208A/P217A/Q86R/R169H/T345S); test: Competitive peptide-binding assay, purified HLA-A*6801
In short: as §1

HLA-B*0702 = HLA-B*0702 (Homo sapiens, UniProt P01889); test: Competitive peptide-binding assay, purified HLA-B*0702
In short: as §1

HLA-B*3501 = HLA-B*3501 (Homo sapiens, UniProt P01889, A329T/A93T/A95T/C349S/D201E/D98Y/E176V/E187L/E204Q/E69T/I218V/K202T/L119I/Q94N/R155S/R180L/S121R/S35A/S48A/T118I/V127L/V306I/V36M/Y140S/Y91F); test: Competitive peptide-binding assay, purified HLA-B*3501
In short: as §1

HLA-B*3503 = HLA-B*3503 (Homo sapiens, UniProt P01889, A329T/A93T/A95T/C349S/D201E/D98Y/E176V/E187L/E204Q/E69T/I218V/K202T/L119I/Q94N/R155S/R180L/S121R/S35A/S48A/T118I/V127L/V306I/V36M/Y140F/Y91F); test: Competitive peptide-binding assay, purified HLA-B*3503
In short: as §1

HLA-B*4201 = HLA-B*4201 (Homo sapiens, UniProt P01889, D138N/E176V/E187T/K202T/R180D); test: Competitive peptide-binding assay, purified HLA-B*4201
In short: as §1

HLA-B*5101 = HLA-B*5101 (Homo sapiens, UniProt P01889, A329T/A93T/A95T/C349S/D138N/D201E/D98Y/E187L/E204Q/E69T/G107R/I218V/K202T/L105A/L119W/N104I/Q94N/R106L/R155S/R180L/S101N/S121T/S35A/S48A/V306I/V36M/Y195H/Y91F); test: Competitive peptide-binding assay, purified HLA-B*5101
In short: as §1

HLA-B*5301 = HLA-B*5301 (Homo sapiens, UniProt P01889, A329T/A93T/A95T/C349S/D201E/D98Y/E176V/E187L/E204Q/E69T/G107R/I218V/K202T/L105A/L119I/N104I/Q94N/R106L/R155S/R180L/S101N/S121R/S35A/S48A/T118I/V127L/V306I/V36M/Y140S/Y91F); test: Competitive peptide-binding assay, purified HLA-B*5301
In short: as §1

HLA-B*5401 = HLA-B*5401 (Homo sapiens, UniProt P01889, A329T/C349S/D138N/D201E/E176V/E187T/E204Q/E69G/I76V/K202T/L119W/R155S/R180L/S121T/S35A/S48A/V127L/V306I/V36M/Y140L); test: Competitive peptide-binding assay, purified HLA-B*5401
In short: as §1

[1] = test system: T cells of recent-onset HLA-A*0201-positive patients; conditions: recent-onset HLA-A*0201-positive type 1 diabetes patients; cited from earlier work

## CC[C@H](C)[C@H](NC(=O)[C@H](C)N)C(=O)N[C@@H](CC(N)=O)C(=O)N[C@@H](CO)C(=O)N[C@@H](CCC(=O)O)C(=O)N[C@@H](CCSC)C(=O)N[C@@H](Cc1ccccc1)C(=O)N[C@@H](CC(C)C)C(=O)N[C@@H](CC(C)C)C(=O)O [Human IGRP 272–280] (H-AINSEMFLL-OH)
HLA-A*1101
  IC50: 2.82 µM
HLA-A*0301
  IC50: 1.26 µM
HLA-A*3001
  IC50: 6.78 µM
HLA-A*3101
  IC50: 1.07 µM
HLA-A*3301
  IC50: 12.8 µM
HLA-A*6601
  IC50: 36.7 µM
HLA-A*6801
  IC50: 14.2 µM

## CC(C)C[C@H](NC(=O)[C@H](C)NC(=O)[C@H](CC(C)C)NC(=O)[C@@H]1CCCN1C(=O)[C@H](CCC(N)=O)NC(=O)[C@H](CC(C)C)NC(=O)[C@H](CO)NC(=O)CNC(=O)[C@H](C)NC(=O)CNC(=O)[C@@H]1CCCN1C(=O)CN)C(=O)O [Human Ins C15-26] (H-GPGAGSLQPLAL-OH)
HLA-B*0702
  IC50: 0.462 µM
HLA-B*3501
  IC50: > 50 µM
HLA-B*3503
  IC50: > 50 µM
HLA-B*4201
  IC50: 6.07 µM
HLA-B*5101
  IC50: > 50 µM
HLA-B*5301
  IC50: 15.5 µM
HLA-B*5401
  IC50: > 50 µM

## CC(C)C[C@H](NC(=O)[C@H](C)NC(=O)[C@H](CC(C)C)NC(=O)[C@@H]1CCCN1)C(=O)N[C@@H](CCC(=O)O)C(=O)NCC(=O)N[C@@H](CO)C(=O)N[C@@H](CC(C)C)C(=O)N[C@@H](CCC(N)=O)C(=O)N[C@@H](CCCCN)C(=O)O [Human Ins C23-32] (H-PLALEGSLQK-OH)
HLA-A*1101
  IC50: 37.1 µM
HLA-A*0301
  IC50: 20.9 µM
HLA-A*3001
  IC50: > 50 µM
HLA-A*3101
  IC50: 39.4 µM
HLA-A*3301
  IC50: > 50 µM
HLA-A*6601
  IC50: 48.5 µM
HLA-A*6801
  IC50: 41.5 µM

## CC(C)C[C@H](NC(=O)[C@H](C)NC(=O)[C@@H](N)CC(C)C)C(=O)N[C@@H](CCC(=O)O)C(=O)NCC(=O)N[C@@H](CO)C(=O)N[C@@H](CC(C)C)C(=O)N[C@@H](CCC(N)=O)C(=O)N[C@@H](CCCCN)C(=O)N[C@@H](CCCNC(=N)N)C(=O)O [Human Ins C24-33] (H-LALEGSLQKR-OH)
HLA-A*1101
  IC50: 34.5 µM
HLA-A*0301
  IC50: 17.5 µM
HLA-A*3001
  IC50: > 50 µM
HLA-A*3101
  IC50: 38.4 µM
HLA-A*3301
  IC50: 3.27 µM
HLA-A*6601
  IC50: 0.515 µM
HLA-A*6801
  IC50: 0.066 µM

## CC[C@H](C)[C@H](NC(=O)[C@H](C)N)C(=O)N[C@@H](CC(N)=O)C(=O)N[C@@H](CO)C(=O)N[C@@H](CCC(=O)O)C(=O)N[C@@H](CCSC)C(=O)N[C@@H](Cc1ccccc1)C(=O)N[C@@H](CC(C)C)C(=O)N[C@@H](CCCNC(=N)N)C(=O)O [Mouse IGRP 272–280] (H-AINSEMFLR-OH)
HLA-A*1101
  IC50: 0.209 µM
HLA-A*0301
  IC50: 0.428 µM
HLA-A*3001
  IC50: 49.8 µM
HLA-A*3101
  IC50: 0.067 µM
HLA-A*3301
  IC50: 1.08 µM
HLA-A*6601
  IC50: 4.55 µM
HLA-A*6801
  IC50: 0.109 µM

## CC(C)C[C@H](NC(=O)[C@H](C)NC(=O)[C@H](CC(C)C)NC(=O)[C@@H](NC(=O)[C@H](CCC(N)=O)NC(=O)[C@H](CC(C)C)NC(=O)[C@H](CC(=O)O)NC(=O)CNC(=O)[C@@H]1CCCN1C(=O)[C@@H](N)CO)[C@@H](C)O)C(=O)O [Mouse Ins1 C15-24] (H-SPGDLQTLAL-OH)
HLA-B*0702
  IC50: 0.0044 µM
HLA-B*3501
  IC50: > 50 µM
HLA-B*3503
  IC50: 16.1 µM
HLA-B*4201
  IC50: 0.035 µM
HLA-B*5101
  IC50: > 50 µM
HLA-B*5301
  IC50: 11 µM
HLA-B*5401
  IC50: > 50 µM

## CC(C)C[C@H](NC(=O)[C@H](C)NC(=O)[C@H](CC(C)C)NC(=O)[C@@H](N)[C@@H](C)O)C(=O)N[C@@H](CCC(=O)O)C(=O)N[C@H](C(=O)N[C@@H](C)C(=O)N[C@@H](CCCNC(=N)N)C(=O)N[C@@H](CCC(N)=O)C(=O)N[C@@H](CCCCN)C(=O)O)C(C)C [Mouse Ins1 C21-30] (H-TLALEVARQK-OH)
HLA-A*1101
  IC50: 3.33 µM
HLA-A*0301
  IC50: 0.605 µM
HLA-A*3001
  IC50: 23.3 µM
HLA-A*3101
  IC50: 13 µM
HLA-A*3301
  IC50: 25.5 µM
HLA-A*6601
  IC50: > 50 µM
HLA-A*6801
  IC50: 13.4 µM

## CC(C)C[C@H](NC(=O)[C@H](C)NC(=O)[C@@H](N)CC(C)C)C(=O)N[C@@H](CCC(=O)O)C(=O)N[C@H](C(=O)N[C@@H](C)C(=O)N[C@@H](CCCNC(=N)N)C(=O)N[C@@H](CCC(N)=O)C(=O)N[C@@H](CCCCN)C(=O)N[C@@H](CCCNC(=N)N)C(=O)O)C(C)C [Mouse Ins1 C22-31] (H-LALEVARQKR-OH)
HLA-A*1101
  IC50: > 50 µM
HLA-A*0301
  IC50: 43.6 µM
HLA-A*3001
  IC50: 43 µM
HLA-A*3101
  IC50: 10.8 µM
HLA-A*3301
  IC50: 9.14 µM
HLA-A*6601
  IC50: 13 µM
HLA-A*6801
  IC50: 12.6 µM

## CC(C)C[C@H](NC(=O)[C@H](C)NC(=O)[C@H](CC(C)C)NC(=O)[C@@H](N)[C@@H](C)O)C(=O)N[C@@H](CCC(=O)O)C(=O)N[C@H](C(=O)N[C@@H](C)C(=O)N[C@@H](CCC(N)=O)C(=O)N[C@@H](CCC(N)=O)C(=O)N[C@@H](CCCCN)C(=O)O)C(C)C [Mouse Ins2 C23-32] (H-TLALEVAQQK-OH)
HLA-A*1101
  IC50: 0.833 µM
HLA-A*0301
  IC50: 0.856 µM
HLA-A*3001
  IC50: > 50 µM
HLA-A*3101
  IC50: > 50 µM
HLA-A*3301
  IC50: > 50 µM
HLA-A*6601
  IC50: > 50 µM
HLA-A*6801
  IC50: 7.49 µM

## IGRP 265–273: HLA-A2-binding IGRP epitope recognised in patients (VLFGLGFAI; UniProt Q9NQR9 265-273, looked up, fragment)
[1]
  Patients showing T cell responses to the peptide (fraction in words): one quarter

From article PMC3358524 (Journal of Immunology (Baltimore, Md. : 1950), 2012)
